# Measured values as given in article PMC6333999 (Cancer Research and Treatment : Official Journal of Korean …, 2018).
# T1: recombinant GST-tag p38δ protein (UniProt O15264)
# T1 sequence: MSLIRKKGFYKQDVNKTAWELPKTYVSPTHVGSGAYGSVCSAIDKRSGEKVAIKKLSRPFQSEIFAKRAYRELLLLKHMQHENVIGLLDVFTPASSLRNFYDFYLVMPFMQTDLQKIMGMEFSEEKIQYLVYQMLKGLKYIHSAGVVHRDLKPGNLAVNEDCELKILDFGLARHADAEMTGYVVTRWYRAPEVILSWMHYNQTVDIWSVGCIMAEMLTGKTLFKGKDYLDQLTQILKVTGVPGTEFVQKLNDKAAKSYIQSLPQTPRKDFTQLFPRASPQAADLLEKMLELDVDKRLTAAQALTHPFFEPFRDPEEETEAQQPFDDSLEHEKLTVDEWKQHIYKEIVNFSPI
# Assays:
# [1] = system: p38α; settings: background statement, no reference given; cited from earlier work
# [2] = system: p38α; experiment: Percentage inhibition assay by ELISA; format: biochemical; settings: ATF-2 substrate, same experiment as p38δ
# Outline: (§1)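 Added to ATF-2-coated plates, 1 h at 37°C. Anti-phospho-ATF-2 1:400, then AP anti-rabbit IgG 1:4,000, each 1 h at 37°C. pNPP (pH 8.1) 90 min, NaOH stop, A405. Enzyme without peptide taken as 100% activity for % inhibition.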
# [3] = system: p38δ; experiment: Percentage inhibition assay by ELISA; format: biochemical
# Outline: as §1
# [4] = system: p38α; experiment: SPR binding of peptide with p38α; settings: BIAcore 3000, p38α on Ni-NTA chip, peptide in HBS-EP buffer
# Outline: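 Pure p38α protein captured on an Ni-NTA chip. Test peptide in HBS-EP buffer injected at 0.23, 0.46 and 0.77 mM. Sensorgrams recorded, and association (KA) and dissociation (KD) constants fitted from them.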
# [5] = biological target: T1, recombinant GST-tag p38δ protein; experiment: SPR
molecule,measurement,setting,value
C[S+]([O-])c1ccc(-c2nc(-c3ccncc3)c(-c3ccc(F)cc3)[nH]2)cc1 (stereo not drawn) [SB203580],specificity for p38α,[1],very specific p38α inhibitor
WFYH,inhibition of p38α,[2],no inhibition
same,percentage inhibition of p38δ,"[3]; 75 μM peptide, ELISA, ATF-2 substrate, 100 μM ATP, pH 7.5, 37°C, 1 hour, 405 nm",77%
same,phosphorylation of ATF-2 by p38δ,"[3]; kinetic assays, pure p38δ protein incubated with peptide",reduction in phosphorylation of ATF-2
same,binding to p38α,[4],no binding was observed
WFYH [WFYH tetrapeptide],Kd,[5],0.704 nM
